Shown are actives, neighbours in structure and some others; about 0.99% of the full set was active somewhere.
Dyrk1A ADPGlo: blocks rat Dyrk1A kinase activity. Q63470. ADP-Glo luminescence, NFATc1 peptide. inhibition, % at 12.5 µM. 310,000 compounds, 0.43% hits. AID 504441; in the data active = inhibition above about 50%;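 also: plate controls were vehicle with enzyme for no effect and no enzyme for full effect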
Rce1 inhib: inhibitors of yeast Ras-converting enzyme. calls only. Q03530. yeast membranes, quenched prenylated peptide cleavage fluorescence. AID 2563. 290,000 compounds, 0.27% hits;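 active = fall in fluorescence gain of 50% or more versus controls, with final raw signal at or below 3038400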;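 also: plate controls were neutral control wells for no effect and wells lacking membranes for full effect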
Target sequence (Q03530 whole entry, looked up): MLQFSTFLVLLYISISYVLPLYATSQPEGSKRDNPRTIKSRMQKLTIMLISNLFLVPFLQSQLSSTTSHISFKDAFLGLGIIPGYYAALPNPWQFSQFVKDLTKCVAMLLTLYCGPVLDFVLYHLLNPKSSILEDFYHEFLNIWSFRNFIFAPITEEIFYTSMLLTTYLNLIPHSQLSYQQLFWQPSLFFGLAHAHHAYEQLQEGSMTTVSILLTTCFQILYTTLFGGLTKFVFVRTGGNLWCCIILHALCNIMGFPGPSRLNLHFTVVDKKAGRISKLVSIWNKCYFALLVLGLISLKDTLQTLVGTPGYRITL
STK33 inh: human STK33 kinase inhibition. Q9BYT3. purified STK33, MBP phosphorylation, ADP-Glo luminescence. inhibition, % at 10 µM. 320,000 compounds, 0.073% hits. AID 2661;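 active = inhibition at or above 25%, using the most active replicate where run in duplicate; inactive = inhibition below 25%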
GSK3B inh: human GSK3beta kinase inhibition; P49841; GST-GSK3beta kinase, ADP-Glo luminescence, 60 min; active compounds read low; activity score (negative = inhibition), % at 10 µM; 300,000 compounds, 0.038% hits;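 active = more than half of replicate wells score below -50%, meaning over 50% inhibition versus plate controls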;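 also: 0% = median DMSO wells and -100% = median GW8510 positive control wells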
Target sequence (P49841 whole entry, looked up): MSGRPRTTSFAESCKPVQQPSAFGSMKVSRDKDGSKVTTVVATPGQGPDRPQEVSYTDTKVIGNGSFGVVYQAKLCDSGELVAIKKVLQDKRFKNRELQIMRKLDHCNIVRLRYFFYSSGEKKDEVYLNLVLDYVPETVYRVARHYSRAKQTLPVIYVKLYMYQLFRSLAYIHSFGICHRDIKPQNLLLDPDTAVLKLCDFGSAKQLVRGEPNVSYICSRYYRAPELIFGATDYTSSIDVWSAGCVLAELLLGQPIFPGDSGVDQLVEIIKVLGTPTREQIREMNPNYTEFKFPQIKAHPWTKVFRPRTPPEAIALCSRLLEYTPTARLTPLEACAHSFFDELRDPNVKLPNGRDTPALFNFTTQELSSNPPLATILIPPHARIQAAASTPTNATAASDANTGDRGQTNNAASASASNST
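Test system: GST-fused GSK3beta enzyme, cell-free | Quantity: 1.6 ng GST-GSK3beta enzyme per well | Reagent: 25 µM ATP with peptide substrate | Schedule: 60 min enzyme reaction, room temperature | Signal: Luminescent ADP-Glo measurement of ADP formed | Read-out basis: Score relative to plate controls | Control set: DMSO and 20 µM GW8510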
GSK3A inh: blocks human GSK-3 alpha kinase; P49840; 320,000 compounds, 0.1% hits; inhibition, % at 10 µM; AID 2650; ADP-Glo luminescence, 60 min;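 active = more than half of replicates show inhibition above 20%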;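 also: GST-tagged GSK-3 alpha with peptide substrate and 25 µM ATP; 0% = DMSO neutral wells and 100% = GW8510 positive control wells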
AI-2 QS mod: modulators of Vibrio harveyi AI-2 quorum sensing system | activity change, % at 7.5 µM | AID 2094 | Vibrio harveyi JMH597 AI-2 luminescence/OD600 ratio, 9 h; active compounds read low; strain lacks LuxN and CqsS sensors; 0 = neutral-control median | 300,000 compounds, 0.4% hits; in the data active = activity change below about -75%, passing the limit was not always enough;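 also: luminescence divided by OD600 gain over 9 h not by final OD600 alone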
ADP-Glo artifact: counter-screen for Dyrk1A inhibitors: ADP-Glo luciferase artifacts; shares compounds with Dyrk1A ADPGlo; ADP-Glo luciferase artifact assay, no Dyrk1A, luminescence; AC50, µM (doses to about 12 µM), for the others: at the top dose activity change, negative = inhibition; 1,300 tested, under 10 active; AID 588348;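 active = fitted half-maximal dose AC50 no more than ten times the top valid tested dose, with luminescence dropping as dose rises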
* = called active by the depositor; i = inactive; x = not tested or not shown.

SMILES | Dyrk1A ADPGlo | Rce1 inhib | STK33 inh | GSK3B inh | GSK3A inh | AI-2 QS mod | ADP-Glo artifact
Cc1cc(C)c(S(=O)(=O)N2CCN(C(=O)c3ccc(-n4cncn4)c([N+](=O)[O-])c3)CC2)c(C)c1 | 11.5 | i | 0.3 | -3.8 | -4.7 | 28.6 | x
COc1ccc(-c2cc(=O)[nH][nH]2)cc1 | 62.8* | i | 0.7 | -5.8 | 0.8 | 2.8 | 8.2%
CC(C(=O)Nc1ccc(O)cc1C(=O)O)N1C(=O)/C(=C\c2cccs2)SC1=S (stereo not drawn) | 6.4 | i | -6.2 | 3.3 | -1.5 | 8.2 | x
COc1ccc(/C=C/C(=O)NNC(=O)C(C)Oc2ccccc2F)cc1OC (stereo not drawn) | x | x | -1.3 | x | -3.3 | x | x
Cc1c(C(=O)O)cccc1-n1c(C)cc(/C=N/Nc2ccc([N+](=O)[O-])cn2)c1C | 58.8* | i | 9.5 | -8.8 | 34.8 | 49.9 | 9.1%
COc1cccc(OCCOc2ccc(/C=C3/SC(=S)NC3=O)cc2)c1 | 5.0 | i | 0.2 | -20.8 | -1.9 | 24.6 | x
COc1ccc(C=C2SC(=S)NC2=O)cc1 | 76.3* | x | x | x | x | x | 5.1%
CC(=O)NC12CC3CC(C1)CC(C(=O)Nc1nc4ccc(F)cc4s1)(C3)C2 | 78.6* | i | 2.3 | 0.7 | -2.0 | 14.2 | 7.1%
COc1ccc2c3c(ccc2c1)C(=O)/C(=C/O)CC3 | 62.5* | x | x | x | x | x | 9.3%
CC(=O)Nc1ccc(NC(=O)Cn2cc3c(n2)CCCC3)cc1 | 5.0 | i | -0.7 | -0.2 | -1.4 | 44.0 | x
COc1ccc(S(=O)(=O)NNC(=O)Nc2ccc(C)cc2C)c(OC)c1 | 4.9 | i | -0.4 | -4.4 | -0.1 | 10.7 | x
CN(C(=O)CSc1nnnn1-c1ccc(O)cc1)C1CCCCC1 | x | x | -1.0 | x | -5.3 | x | x
O=C(Cc1ccccc1)Nc1ccc(S(=O)(=O)N2CCCC2)cc1 | -6.9 | i | x | 2.4 | x | -59.7 | x
O=C1c2ccccc2[C@@H]2C[C@@H](O)[C@H](Nc3cccc(Cl)n3)CCN12 | 3.8 | x | x | x | x | x | x
O=C(Nc1cccc(-c2nn[nH]n2)c1)c1ccc(Cl)s1 | 76.2* | i | 0.7 | -11.6 | 9.1 | 16.5 | 9.6%
COc1cccc(C(=O)c2sc(NC(C)C)nc2N)c1 | 53.2* | i | 1.8 | -93.3* | 93.7* | 12.3 | 6.6%
CC(C)(CNC(=O)CO/N=C1/C=C2CCC3C(C(O)C[C@@]4(C)C3CC[C@]4(O)C(=O)CO)[C@@]2(C)CC1)C(O)C(=O)O (stereo partly drawn) | -9.0 | i | -2.9 | -0.8 | -0.2 | 13.6 | x
COc1ccc(/C=C2\SC(=O)NC2=S)cc1OC | 58.0* | i | x | 0.5 | x | 7.0 | 7.5%
COC(=O)NNC(=O)COc1ccc(Cl)cc1 | 84.2* | i | -1.1 | 1.8 | 1.2 | 41.1 | 6.9%
O=C1[C@H]2[C@H](C=CC[C@H]2C(=O)N2CCOCC2)CCN1Cc1ccccc1 | 53.1* | i | -0.3 | 2.2 | -0.6 | 8.3 | 9.8%
COc1ccc(-c2cn[nH]c2C)cc1 | 62.6* | i | 8.8 | 4.7 | 2.5 | 4.5 | 7.8%
N#Cc1c(N)n(C2OC(CO)C(O)C2O)c2ncnc(N)c12 (stereo not drawn) | 95.5* | x | x | x | x | x | 9.0%
Cc1ccc(-c2nn(-c3ccccc3)cc2CO)cc1 | 0.5 | i | -1.4 | 1.3 | -1.6 | 11.4 | x
O=C(Nc1cccc(-c2nn[nH]n2)c1)c1ccc(Br)s1 | 92.0* | i | 21.4 | -8.9 | 14.1 | 16.0 | 9.8%
CN1CCN(C2=C(Cl)C(=O)c3ccccc3C2=O)CC1 | 56.5* | x | x | x | x | x | 7.5%
SMILES | Dyrk1A ADPGlo | Rce1 inhib | STK33 inh | GSK3B inh | GSK3A inh | AI-2 QS mod | ADP-Glo artifact
COc1ccc2c(c1)CC/C(=C\C=C\c1ccccc1OC)C2=O | -0.6 | i | 0.7 | -2.8 | -5.0 | 15.5 | x
CC1CCN(S(=O)(=O)c2ccc(C(=O)N3CCCC3C(=O)O)cc2)CC1 (stereo not drawn) | -4.9 | x | 0.1 | x | -1.8 | x | x
COc1ccc(NC(=O)N(C)C[C@H]2Oc3c(NS(=O)(=O)c4cccs4)cccc3C(=O)N([C@@H](C)CO)C[C@@H]2C)cc1 | 55.3* | x | 0.3 | x | 0.7 | x | 2.6%
O=C1CCCC2=C1Sc1ccc(Cl)cc1N2 | 54.2* | i | -1.1 | -5.4 | 8.1 | -15.2 | 8.6%
COc1ccc(CCNC(=O)c2cc(C3CC3)nc3c2cnn3C(C)C)cc1 | 0.2 | x | -0.7 | x | 1.8 | x | x
Cc1nc2ccc3[nH]snc3c2n1 | 55.1* | i | 4.6 | -10.6 | 15.5 | 22.6 | 6.9%
CCCN1CCN(c2ncnc3scc(C4COc5ccccc5O4)c23)CC1 (stereo not drawn) | 56.8* | i | 3.5 | -3.5 | 7.1 | -3.6 | 8.5%
O=S1(=O)c2cccc3cccc(c23)N1Cc1nnc(-c2ccccc2Br)o1 | 12.2 | i | -0.2 | -1.8 | 0.7 | 11.1 | x
CC(=O)Oc1ccc(C2=Cc3ccc(OC(C)=O)cc3OC2C)cc1 (stereo not drawn) | 3.9 | x | x | x | x | x | x
COc1cccc(/C=N/n2c(C3CCCCC3)n[nH]c2=S)c1O | 52.6* | i | 1.9 | 0.3 | 23.7 | 0.7 | 10.9%
O=C1NC(=S)SC1=Cc1ccccc1Br | 47.4 | x | x | x | x | x | x
COc1ccc(C(=O)N(Cc2nc(-c3ccc(C)cc3)no2)C(C)C)cc1OC | 61.1* | i | 0.8 | 0.5 | -3.2 | 8.5 | 7.6%
COc1ccc2[nH]c(C(=O)O)c(CCN3C(=O)c4ccc(C(=O)O)cc4C3=O)c2c1 | 30.5 | i | 2.0 | -1.7 | 2.2 | -7.6 | x
CCOC(=O)c1cnc2ccc(OCC)cc2c1N1CCN(C)CC1 | 33.9 | i | x | -19.0 | x | 6.7 | x
Nc1nc(Nc2ccccc2)nc2ccccc12 | 56.4* | i | 7.3 | -8.9 | 9.3 | 15.4 | 3.8%
COc1ccccc1NC(=O)CN1CCN(CC(=O)Nc2ccc(F)cc2F)CC1 | -2.7 | i | x | -0.3 | x | 2.9 | x
Fc1ccc(-c2nnc3sc(C4COc5ccccc5O4)nn23)cc1 (stereo not drawn) | 67.5* | i | -0.9 | 4.7 | 5.3 | 16.8 | 7.4%
COc1cccc(CCNC(=O)c2cc(COc3c(F)cccc3F)on2)c1 | -0.3 | i | 0.2 | 2.9 | 1.1 | -31.9 | x
COc1nc(-c2ccccc2)ccc1-c1noc(-c2cccnc2)n1 | -1.8 | i | -1.3 | -2.7 | -1.5 | 11.1 | x
c1ccc2c(-c3ccncc3)c[nH]c2c1 | 76.0* | i | 7.4 | 1.4 | 0.9 | -0.1 | 8.4%
COc1ccc2[nH]c3c(C)c4ccncc4c(C)c3c2c1 | 56.5* | x | 5.7 | 2.6 | -0.7 | 126.5 | 9.9%
O=C1c2ccccc2S(=O)(=O)N1Cc1nnc(-c2ccccc2Br)o1 | 59.1* | i | x | -0.1 | x | 2.4 | 8.9%
O=C(Nc1ccc(S(=O)(=O)N2CCOCC2)cc1)c1ccco1 | 3.8 | i | 0.0 | 0.1 | -0.1 | 22.3 | x
CCc1nc2ccc(C(=O)N3CCN(c4ccc([N+](=O)[O-])cc4)CC3)cc2nc1CC | -6.4 | i | -0.9 | -1.0 | -0.4 | 14.9 | x

Screens from PubChem BioAssay.
